Measurements taken from ChEMBL document CHEMBL1811814, “Synthesis and evaluation of indole, pyrazole, chromone and pyrimidine based conjugates for tumor growth inhibitory activities--development of highly efficacious cytotoxic agents” (Eur J Med Chem, 2010).

What was measured:
Assay type in all cases: functional
Set-up in all cases: scale not given: the % may be the effect or the level left
HCT-116 = test: Growth inhibition of human HCT116 cells assessed tumor cell growth at 10^-5 M
Summary of the method: (§1)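 NCI 60-human-tumor-cell-line panel screen. Each compound was tested at a single concentration of 10^-5 M, and percent growth of tumor cells was recorded for each cell line. Growth inhibition was expressed from these percent-growth values.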

NCI-H23 = test: Growth inhibition of human NCI-H23 cells assessed tumor cell growth at 10^-5 M; summary of the method: as §1
M14 = test: Growth inhibition of human M14 cells assessed tumor cell growth at 10^-5 M; summary of the method: as §1
SF-295 = test: Growth inhibition of human SF295 cells assessed tumor cell growth at 10^-5 M; summary of the method: as §1
IGROV-1 = test: Growth inhibition of human IGROV1 cells assessed tumor cell growth at 10^-5 M; summary of the method: as §1
SN12C = test: Growth inhibition of human SN12C cells assessed tumor cell growth at 10^-5 M; summary of the method: as §1
SF-268 = test: Growth inhibition of human SF268 cells assessed tumor cell growth at 10^-5 M; summary of the method: as §1
HOP-92 = test: Growth inhibition of human HOP92 cells assessed tumor cell growth at 10^-5 M; summary of the method: as §1
SK-OV-3 = test: Growth inhibition of human SKOV3 cells assessed tumor cell growth at 10^-5 M; summary of the method: as §1
A498 = test: Growth inhibition of human A498 cells assessed tumor cell growth at 10^-5 M; summary of the method: as §1
NCI-H322M = test: Growth inhibition of human NCI-H322M cells assessed tumor cell growth at 10^-5 M; summary of the method: as §1
T47D = test: Growth inhibition of human T47D cells assessed tumor cell growth at 10^-5 M
Summary of the method: (§2)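 Single-dose screen at 10^-5 M across the 60 human tumor cell line panel, run to NCI standards. The value is the percent growth of each cell line in the presence of compound. Compounds active at this dose moved on to five-concentration testing (10^-4 to 10^-8 M).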

MDA-MB-435 = test: Growth inhibition of human MDA-MB-435 cells assessed tumor cell growth at 10^-5 M; summary of the method: as §1
SF-539 = test: Growth inhibition of human SF539 cells assessed tumor cell growth at 10^-5 M; summary of the method: as §1
PC-3 = test: Growth inhibition of human PC3 cells assessed tumor cell growth at 10^-5 M; summary of the method: as §1
HL-60(TB) = test: Growth inhibition of human HL-60(TB) cells assessed tumor cell growth at 10^-5 M
Summary of the method: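 HL-60(TB), part of the 60-line panel, tested at a single concentration of 10^-5 M. The read-out is percent tumor cell growth relative to untreated growth.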

CAKI-1 = test: Growth inhibition of human Caki1 cells assessed tumor cell growth at 10^-5 M; summary of the method: as §1
HOP-62 = test: Growth inhibition of human HOP62 cells assessed tumor cell growth at 10^-5 M; summary of the method: as §1
OVCAR-3 = test: Growth inhibition of human OVCAR3 cells assessed tumor cell growth at 10^-5 M; summary of the method: as §1
BT-549 = test: Growth inhibition of human BT549 cells assessed tumor cell growth at 10^-5 M; summary of the method: as §1
786-0 = test: Growth inhibition of human 786-0 cells assessed tumor cell growth at 10^-5 M; summary of the method: as §1
A549 = test: Growth inhibition of human A549 cells assessed tumor cell growth at 10^-5 M; summary of the method: as §1
[1] = Growth inhibition of human Hs 578T cells assessed tumor cell growth at 10^-5 M; summary of the method: as §1
DU-145 = test: Growth inhibition of human DU145 cells assessed tumor cell growth at 10^-5 M; summary of the method: as §1
COLO 205 = test: Growth inhibition of human COLO205 cells assessed tumor cell growth at 10^-5 M; summary of the method: as §1
SK-MEL-2 = test: Growth inhibition of human SK-MEL-2 cells assessed tumor cell growth at 10^-5 M; summary of the method: as §1
NCI-H460 = test: Growth inhibition of human NCI-H460 cells assessed tumor cell growth at 10^-5 M; summary of the method: as §1
U-251 = test: Growth inhibition of human U251 cells assessed tumor cell growth at 10^-5 M; summary of the method: as §2
UACC-257 = test: Growth inhibition of human UACC257 cells assessed tumor cell growth at 10^-5 M; summary of the method: as §2
NCI/ADR-RES = test: Growth inhibition of human NCI/ADR-RES cells assessed tumor cell growth at 10^-5 M; summary of the method: as §1
SK-MEL-28 = test: Growth inhibition of human SK-MEL-28 cells assessed tumor cell growth at 10^-5 M; summary of the method: as §1
MDA-MB-468 = test: Growth inhibition of human MDA-MB-468 cells assessed tumor cell growth at 10^-5 M; summary of the method: as §1
SK-MEL-5 = test: Growth inhibition of human SK-MEL-5 cells assessed tumor cell growth at 10^-5 M; summary of the method: as §1
NCI-H226 = test: Growth inhibition of human NCI-H226 cells assessed tumor cell growth at 10^-5 M; summary of the method: as §1
EKVX = test: Growth inhibition of human EKVX cells assessed tumor cell growth at 10^-5 M; summary of the method: as §1
HT-29 = test: Growth inhibition of human HT-29 cells assessed tumor cell growth at 10^-5 M; summary of the method: as §1
ACHN = test: Growth inhibition of human ACHN cells assessed tumor cell growth at 10^-5 M; summary of the method: as §1
OVCAR-5 = test: Growth inhibition of human OVCAR5 cells assessed tumor cell growth at 10^-5 M; summary of the method: as §1
HCT-15 = test: Growth inhibition of human HCT15 cells assessed tumor cell growth at 10^-5 M; summary of the method: as §1
UO-31 = test: Growth inhibition of human UO31 cells assessed tumor cell growth at 10^-5 M; summary of the method: as §2
OVCAR-8 = test: Growth inhibition of human OVCAR8 cells assessed tumor cell growth at 10^-5 M; summary of the method: as §1
MCF7 = test: Growth inhibition of human MCF7 cells assessed tumor cell growth at 10^-5 M; summary of the method: as §1
SNB-19 = test: Growth inhibition of human SNB19 cells assessed tumor cell growth at 10^-5 M; summary of the method: as §2
[2] = Growth inhibition of human […] cells assessed tumor cell growth at 10^-5 M; summary of the method: as §1
MDA-MB-231 = test: Growth inhibition of human MDA-MB-231 cells assessed tumor cell growth at 10^-5 M; summary of the method: as §1
NCI-H522 = test: Growth inhibition of human NCI-H522 cells assessed tumor cell growth at 10^-5 M; summary of the method: as §1
OVCAR-4 = test: Growth inhibition of human OVCAR4 cells assessed tumor cell growth at 10^-5 M; summary of the method: as §1
CCRF-CEM = test: Growth inhibition of human CCRF-CEM cells assessed tumor cell growth at 10^-5 M; summary of the method: as §1
SR = test: Growth inhibition of human SR cells assessed tumor cell growth at 10^-5 M; summary of the method: as §2
K562 = test: Growth inhibition of human K562 cells assessed tumor cell growth at 10^-5 M; summary of the method: as §1
SW-620 = test: Growth inhibition of human SW620 cells assessed tumor cell growth at 10^-5 M; summary of the method: as §2
UACC-62 = test: Growth inhibition of human UACC62 cells assessed tumor cell growth at 10^-5 M; summary of the method: as §2
RXF 393 = test: Growth inhibition of human RXF393 cells assessed tumor cell growth at 10^-5 M; summary of the method: as §1
KM12 = test: Growth inhibition of human KM12 cells assessed tumor cell growth at 10^-5 M; summary of the method: as §1
MOLT-4 = test: Growth inhibition of human MOLT4 cells assessed tumor cell growth at 10^-5 M; summary of the method: as §1
TK-10 = test: Growth inhibition of human TK10 cells assessed tumor cell growth at 10^-5 M; summary of the method: as §2
LOX IMVI = test: Growth inhibition of human LOXIMVI cells assessed tumor cell growth at 10^-5 M; summary of the method: as §1
HCC 2998 = test: Growth inhibition of human HCC2998 cells assessed tumor cell growth at 10^-5 M; summary of the method: as §1
Malme-3M = test: Growth inhibition of human MALME-3M cells assessed tumor cell growth at 10^-5 M; summary of the method: as §1
SNB-75 = test: Growth inhibition of human SNB75 cells assessed tumor cell growth at 10^-5 M; summary of the method: as §2

SMILES: CC1=NN(c2cccc(Cl)c2)C(=O)/C1=C\c1cn(C(=O)c2ccc(Cl)cc2)c2ccccc12
- Activity (HCT-116): 100.16%
- Activity (NCI-H23): 91.24%
- Activity (M14): 96.55%
- Activity (SF-295): 102.34%
- Activity (IGROV-1): 75.7%
- Activity (SN12C): 92.22%
- Activity (SF-268): 98.24%
- Activity (HOP-92): 99.69%
- Activity (SK-OV-3): 91.35%
- Activity (A498): 123.09%
- Activity (NCI-H322M): 109.45%
- Activity (T47D): 79.84%
- Activity (MDA-MB-435): 120.68%
- Activity (SF-539): 97.75%
- Activity (PC-3): 95.29%
- Activity (HL-60(TB)): 117.42%
- Activity (CAKI-1): 92.37%
- Activity (HOP-62): 94.61%
- Activity (OVCAR-3): 97.57%
- Activity (BT-549): 95.84%
- Activity (786-0): 104.1%
- Activity (A549): 96.27%
- Activity [1]: 92.29%
- Activity (DU-145): 104.66%
- Activity (COLO 205): 113.51%
- Activity (SK-MEL-2): 105.09%
- Activity (NCI-H460): 109.18%
- Activity (U-251): 94.02%
- Activity (UACC-257): 105.58%
- Activity (NCI/ADR-RES): 107.61%
- Activity (SK-MEL-28): 112.94%
- Activity (MDA-MB-468): 103.55%
- Activity (SK-MEL-5): 90.74%
- Activity (NCI-H226): 86.8%
- Activity (EKVX): 79.35%
- Activity (HT-29): 101.17%
- Activity (ACHN): 88.25%
- Activity (OVCAR-5): 97.61%
- Activity (HCT-15): 91.41%
- Activity (UO-31): 76.43%
- Activity (OVCAR-8): 98.63%
- Activity (MCF7): 87.82%
- Activity (SNB-19): 99.84%
- Activity [2]: 97.03%
- Activity (MDA-MB-231): 87.79%
- Activity (NCI-H522): 100.77%
- Activity (OVCAR-4): 99.58%
- Activity (CCRF-CEM): 118.43%
- Activity (SR): 96.12%
- Activity (K562): 107.93%
- Activity (SW-620): 99.26%
- Activity (UACC-62): 90.62%
- Activity (RXF 393): 94.47%
- Activity (KM12): 93.09%
- Activity (MOLT-4): 99.47%
- Activity (TK-10): 167.41%
- Activity (LOX IMVI): 90.49%
- Activity (HCC 2998): 108.88%
- Activity (Malme-3M): 101.23%
- Activity (SNB-75): 80.97%

SMILES: CC1=NN(c2cccc(Cl)c2)C(=O)/C1=C\c1cn(Cc2ccccc2)c2ccccc12
- Activity (HCT-116): 81.87%
- Activity (NCI-H23): 88.9%
- Activity (M14): 93.78%
- Activity (SF-295): 74.11%
- Activity (IGROV-1): 85.79%
- Activity (SN12C): 101.76%
- Activity (SF-268): 95.57%
- Activity (HOP-92): 94.45%
- Activity (SK-OV-3): 71.03%
- Activity (A498): 89.58%
- Activity (NCI-H322M): 105.8%
- Activity (T47D): 67.17%
- Activity (MDA-MB-435): 106.21%
- Activity (SF-539): 96.45%
- Activity (PC-3): 84.66%
- Activity (HL-60(TB)): 99.67%
- Activity (CAKI-1): 89.4%
- Activity (HOP-62): 81.96%
- Activity (OVCAR-3): 95.7%
- Activity (BT-549): 107.13%
- Activity (786-0): 100.84%
- Activity (A549): 90.89%
- Activity [1]: 90.49%
- Activity (DU-145): 103.96%
- Activity (COLO 205): 96.36%
- Activity (SK-MEL-2): 90.21%
- Activity (NCI-H460): 55.83%
- Activity (U-251): 89.34%
- Activity (UACC-257): 93.1%
- Activity (NCI/ADR-RES): 100.71%
- Activity (SK-MEL-28): 98.38%
- Activity (MDA-MB-468): 76.71%
- Activity (SK-MEL-5): 90.4%
- Activity (NCI-H226): 16.9%
- Activity (EKVX): 82.36%
- Activity (HT-29): 93.03%
- Activity (ACHN): 84.07%
- Activity (OVCAR-5): 43.95%
- Activity (HCT-15): 97.68%
- Activity (UO-31): 71.93%
- Activity (OVCAR-8): 97.42%
- Activity (MCF7): 72.9%
- Activity (SNB-19): 93.46%
- Activity [2]: 88.18%
- Activity (MDA-MB-231): 89.94%
- Activity (NCI-H522): 86.7%
- Activity (OVCAR-4): 88.56%
- Activity (CCRF-CEM): 109.04%
- Activity (SR): 86.52%
- Activity (K562): 93.59%
- Activity (SW-620): 93.2%
- Activity (UACC-62): 78.13%
- Activity (RXF 393): 92.68%
- Activity (KM12): 93.39%
- Activity (MOLT-4): 89.6%
- Activity (TK-10): 154.6%
- Activity (LOX IMVI): 87%
- Activity (HCC 2998): 109.37%
- Activity (Malme-3M): 92.02%
- Activity (SNB-75): 80.99%
